The source made the active and inactive calls. The rule behind the calls is not given here.
Experiments:
[1] = target: Splicing factor 3B subunit 1 (Homo sapiens) (UniProt O75533); assay: Binding affinity to SAP155 in human HeLa cells at 2 uM by LC-MS/MS analysis
[2] = target: T1, Splicing factor 3B subunit 2 (Homo sapiens) (UniProt Q13435); assay: Binding affinity to SAP145 in human HeLa cells at 2 uM by LC-MS/MS analysis; assay type: cell-based
T1 sequence (whole entry): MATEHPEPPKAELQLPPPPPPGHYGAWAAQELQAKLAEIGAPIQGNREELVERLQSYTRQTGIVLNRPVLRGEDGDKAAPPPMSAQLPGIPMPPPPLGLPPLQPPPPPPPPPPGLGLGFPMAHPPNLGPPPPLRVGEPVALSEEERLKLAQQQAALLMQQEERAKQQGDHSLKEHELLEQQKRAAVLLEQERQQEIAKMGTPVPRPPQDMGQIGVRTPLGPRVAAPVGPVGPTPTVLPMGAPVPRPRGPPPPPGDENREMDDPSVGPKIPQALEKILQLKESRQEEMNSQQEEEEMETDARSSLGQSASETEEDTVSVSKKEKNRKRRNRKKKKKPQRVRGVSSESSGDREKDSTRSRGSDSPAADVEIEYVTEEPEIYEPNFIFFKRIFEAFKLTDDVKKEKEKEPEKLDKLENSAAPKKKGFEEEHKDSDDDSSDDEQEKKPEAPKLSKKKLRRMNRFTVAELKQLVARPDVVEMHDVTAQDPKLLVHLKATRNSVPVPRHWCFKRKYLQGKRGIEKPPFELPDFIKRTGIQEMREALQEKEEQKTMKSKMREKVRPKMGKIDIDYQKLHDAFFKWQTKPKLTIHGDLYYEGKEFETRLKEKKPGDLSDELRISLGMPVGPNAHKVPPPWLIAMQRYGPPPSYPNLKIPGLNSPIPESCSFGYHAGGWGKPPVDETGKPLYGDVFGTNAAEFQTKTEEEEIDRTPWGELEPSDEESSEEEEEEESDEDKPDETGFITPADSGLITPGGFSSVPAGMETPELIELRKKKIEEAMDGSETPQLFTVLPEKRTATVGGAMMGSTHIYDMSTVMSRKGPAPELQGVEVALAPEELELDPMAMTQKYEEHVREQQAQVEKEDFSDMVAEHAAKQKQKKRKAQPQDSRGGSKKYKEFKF

[3] = system: SF3b complex (Homo sapiens); assay: Binding affinity to SF3b SAP155/SAP145/SAP130 complex in human HeLa cells at 2 uM by Western blotting
[4] = target: Splicing factor 3B subunit 3 (Homo sapiens) (UniProt Q15393); assay: Binding affinity to SAP130 in human HeLa cells at 2 uM by LC-MS/MS analysis
Sequence of Splicing factor 3B subunit 3 (Homo sapiens) (Q15393 whole entry, looked up, the tested form may be a part): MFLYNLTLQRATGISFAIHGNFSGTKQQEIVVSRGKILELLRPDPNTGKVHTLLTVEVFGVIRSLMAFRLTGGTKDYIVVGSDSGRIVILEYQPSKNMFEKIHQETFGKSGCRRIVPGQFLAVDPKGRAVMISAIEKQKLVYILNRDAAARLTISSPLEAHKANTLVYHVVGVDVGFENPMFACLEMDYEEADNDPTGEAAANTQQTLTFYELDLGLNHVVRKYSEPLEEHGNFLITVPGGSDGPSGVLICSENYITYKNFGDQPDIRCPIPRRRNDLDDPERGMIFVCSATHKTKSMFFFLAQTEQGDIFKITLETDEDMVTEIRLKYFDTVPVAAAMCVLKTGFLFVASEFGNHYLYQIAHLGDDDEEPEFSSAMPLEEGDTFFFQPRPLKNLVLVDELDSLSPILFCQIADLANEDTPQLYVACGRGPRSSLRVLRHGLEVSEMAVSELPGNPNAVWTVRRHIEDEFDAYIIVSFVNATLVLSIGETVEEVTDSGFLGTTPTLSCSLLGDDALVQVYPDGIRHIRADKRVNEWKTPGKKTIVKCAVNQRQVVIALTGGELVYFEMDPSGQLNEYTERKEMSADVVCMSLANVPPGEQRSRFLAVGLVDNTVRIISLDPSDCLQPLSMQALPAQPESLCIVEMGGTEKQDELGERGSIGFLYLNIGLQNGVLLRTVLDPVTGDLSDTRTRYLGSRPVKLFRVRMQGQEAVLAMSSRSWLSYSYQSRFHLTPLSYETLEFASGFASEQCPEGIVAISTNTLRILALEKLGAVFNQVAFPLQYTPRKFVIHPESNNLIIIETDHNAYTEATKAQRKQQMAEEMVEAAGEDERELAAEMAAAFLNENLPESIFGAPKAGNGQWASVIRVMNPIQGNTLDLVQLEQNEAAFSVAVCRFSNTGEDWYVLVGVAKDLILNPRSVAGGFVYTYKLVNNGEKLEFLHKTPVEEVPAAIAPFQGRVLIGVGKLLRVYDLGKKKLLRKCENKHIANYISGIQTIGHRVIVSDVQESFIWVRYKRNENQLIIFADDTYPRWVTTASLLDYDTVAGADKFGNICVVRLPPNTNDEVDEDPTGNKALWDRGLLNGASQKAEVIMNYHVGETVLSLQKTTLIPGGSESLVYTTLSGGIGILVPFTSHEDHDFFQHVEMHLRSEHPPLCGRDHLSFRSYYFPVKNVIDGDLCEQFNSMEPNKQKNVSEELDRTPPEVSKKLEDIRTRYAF

HeLa [5] = assay: Induction of truncated p27 expression in human HeLa cells at 1 to 1000 nM by Western blot analysis; assay type: functional, cell-based
[6] = target: Cyclin-dependent kinase 2 (Homo sapiens) (UniProt P24941); assay: Induction of CDK2 in HEK293T cells transfected with FLAG-tagged truncated p27 at 200 nM by autoradiography; assay type: cell-based; conditions: HEK-293T
Summary of the method: (§1)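 HEK 293T cells were transfected with pcDNA3.1, FLAG-p27 or FLAG-p27*, or were treated with MeOH, FR901464 (20, 200 nM) or SSA (190 nM). CDK2 was immunoprecipitated and its kinase activity read by autoradiography with histone H1 and (gamma-32P)ATP. Associated proteins were detected by western blotting.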

[7] = Half life of the compound in culture medium by HPLC analysis; assay type: physicochemical
MCF7 [8] = assay: Induction of truncated p27 expression in human MCF7 cells at 1 to 100 ng/ml after 14 hrs by immunoblotting; assay type: functional, cell-based
Summary of the method: (§2)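 Human cell lines (HeLa, HEK 293T, MCF7, A549) cultured in DMEM with 10% heat-inactivated FBS. Cells treated with graded FR901464 concentrations for 14 h. Extracts immunoblotted for p27 and the truncated p27* form, with chemiluminescent detection.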

HeLa [9] = assay: Induction of cyclin A expression in human HeLa cells at 100 ng/ml after 14 hrs by Western blotting; assay type: functional, cell-based
HeLa [10] = assay: Induction of CDK6 expression in human HeLa cells at 100 ng/ml after 14 hrs by Western blotting; assay type: functional, cell-based
[11] = target: Cyclin-dependent kinase 2 (Homo sapiens) (UniProt P24941); assay: Induction of CDK2 in HEK293T cells transfected with FLAG-tagged p27 at 20 nM by Western blot analysis; assay type: cell-based; conditions: HEK-293T
Summary of the method: as §1

HeLa [12] = assay: Induction of p21 expression in human HeLa cells at 100 ng/ml after 16 hrs by Western blotting; assay type: functional, cell-based
Summary of the method: (§3)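 HeLa cells grown in DMEM with 10% FBS and treated with FR901464 at 100 ng ml-1 for 16 h. Lysates prepared by sonication in ice-cold IP buffer with protease inhibitors. Proteins separated by SDS-PAGE and immunoblotted with anti-p16, anti-p21 and anti-p27 antibodies; chemiluminescence detection.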

A549 [13] = assay: Induction of truncated p27 expression in human A549 cells at 1 to 100 ng/ml after 14 hrs by immunoblotting; assay type: functional, cell-based
Summary of the method: as §2

HeLa [14] = assay: Induction of p27 expression in human HeLa cells at 100 ng/ml after 14 hrs in presence of […] proteasome inhibitor MG132; assay type: functional, cell-based
HeLa [15] = assay: Induction of p27 expression in human HeLa cells at 1 to 100 ng/ml after 14 hrs by immunoblotting; assay type: functional, cell-based
Summary of the method: as §2

A549 [16] = assay: Induction of p27 expression in human A549 cells at 1 to 100 ng/ml after 14 hrs by immunoblotting; assay type: functional, cell-based
Summary of the method: as §2

HEK-293T [17] = assay: Induction of p27 expression in HEK293T cells at 1 to 100 ng/ml after 14 hrs by immunoblotting; assay type: functional, cell-based; conditions: Homo sapiens
Summary of the method: as §2

HEK-293T [18] = assay: Induction of truncated p27 expression in HEK293T cells at 1 to 100 ng/ml after 14 hrs by immunoblotting; assay type: functional, cell-based; conditions: Homo sapiens
Summary of the method: as §2

HeLa [19] = assay: Induction of p16 expression in human HeLa cells at 100 ng/ml after 16 hrs by Western blotting; assay type: functional, cell-based
Summary of the method: as §3

[20] = target: Cyclin-dependent kinase 2 (Homo sapiens) (UniProt P24941); assay: Induction of CDK2 in HEK293T cells transfected with FLAG-tagged truncated p27 at 20 nM by Western blot analysis; assay type: cell-based; conditions: HEK-293T
Summary of the method: as §1

HeLa [21] = assay: Induction of CDK4 expression in human HeLa cells at 100 ng/ml after 14 hrs by Western blotting; assay type: functional, cell-based
HeLa [22] = assay: Induction of p27 expression in human HeLa cells at 100 ng/ml after 16 hrs by Western blotting; assay type: functional, cell-based
Summary of the method: as §3

MCF7 [23] = assay: Induction of p27 expression in human MCF7 cells at 1 to 100 ng/ml after 14 hrs by immunoblotting; assay type: functional, cell-based
Summary of the method: as §2

HeLa [24] = assay: Induction of CDK2 expression in human HeLa cells at 100 ng/ml after 14 hrs by Western blotting; assay type: functional, cell-based
HEK-293T [25] = assay: Induction of FLAG-tagged p27 expression in HEK293T cells at 100 ng/ml after 14 hrs by Western blotting; assay type: functional, cell-based; conditions: Homo sapiens
[26] = target: Cyclin-dependent kinase 2 (Homo sapiens) (UniProt P24941); assay: Induction of CDK2 in HEK293T cells transfected with FLAG-tagged p27 at 200 nM by autoradiography; assay type: cell-based; conditions: HEK-293T
Summary of the method: as §1

HeLa [27] = assay: Induction of truncated p27 expression in human HeLa cells at 100 ng/ml after 14 hrs in presence of […] proteasome inhibitor MG132; assay type: functional, cell-based
COS-7 [28] = assay: Induction of subcellular localization in truncated p27 in african green monkey COS7 cells at 10 ng/ml after 6 hrs by immunofluorescence assay; assay type: functional, cell-based; conditions: Chlorocebus aethiops
COS-7 [29] = assay: Induction of subcellular localization in p27 in african green monkey COS7 cells at 10 ng/ml after 6 hrs by immunofluorescence assay; assay type: functional, cell-based; conditions: Chlorocebus aethiops
HeLa [30] = assay: Induction of truncated p27 expression in human HeLa cells up to 500 nM after 14 hrs by Western blotting; assay type: functional, cell-based
Summary of the method: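 HeLa cells were exposed for 14 h to 1, 3, 10, 30, 100 and 300 ng ml-1. Cell extracts were immunoblotted for p27 and its C-terminally truncated form p27*, with chemiluminescent read-out.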

Sequence of Splicing factor 3B subunit 1 (Homo sapiens) (O75533 whole entry, looked up): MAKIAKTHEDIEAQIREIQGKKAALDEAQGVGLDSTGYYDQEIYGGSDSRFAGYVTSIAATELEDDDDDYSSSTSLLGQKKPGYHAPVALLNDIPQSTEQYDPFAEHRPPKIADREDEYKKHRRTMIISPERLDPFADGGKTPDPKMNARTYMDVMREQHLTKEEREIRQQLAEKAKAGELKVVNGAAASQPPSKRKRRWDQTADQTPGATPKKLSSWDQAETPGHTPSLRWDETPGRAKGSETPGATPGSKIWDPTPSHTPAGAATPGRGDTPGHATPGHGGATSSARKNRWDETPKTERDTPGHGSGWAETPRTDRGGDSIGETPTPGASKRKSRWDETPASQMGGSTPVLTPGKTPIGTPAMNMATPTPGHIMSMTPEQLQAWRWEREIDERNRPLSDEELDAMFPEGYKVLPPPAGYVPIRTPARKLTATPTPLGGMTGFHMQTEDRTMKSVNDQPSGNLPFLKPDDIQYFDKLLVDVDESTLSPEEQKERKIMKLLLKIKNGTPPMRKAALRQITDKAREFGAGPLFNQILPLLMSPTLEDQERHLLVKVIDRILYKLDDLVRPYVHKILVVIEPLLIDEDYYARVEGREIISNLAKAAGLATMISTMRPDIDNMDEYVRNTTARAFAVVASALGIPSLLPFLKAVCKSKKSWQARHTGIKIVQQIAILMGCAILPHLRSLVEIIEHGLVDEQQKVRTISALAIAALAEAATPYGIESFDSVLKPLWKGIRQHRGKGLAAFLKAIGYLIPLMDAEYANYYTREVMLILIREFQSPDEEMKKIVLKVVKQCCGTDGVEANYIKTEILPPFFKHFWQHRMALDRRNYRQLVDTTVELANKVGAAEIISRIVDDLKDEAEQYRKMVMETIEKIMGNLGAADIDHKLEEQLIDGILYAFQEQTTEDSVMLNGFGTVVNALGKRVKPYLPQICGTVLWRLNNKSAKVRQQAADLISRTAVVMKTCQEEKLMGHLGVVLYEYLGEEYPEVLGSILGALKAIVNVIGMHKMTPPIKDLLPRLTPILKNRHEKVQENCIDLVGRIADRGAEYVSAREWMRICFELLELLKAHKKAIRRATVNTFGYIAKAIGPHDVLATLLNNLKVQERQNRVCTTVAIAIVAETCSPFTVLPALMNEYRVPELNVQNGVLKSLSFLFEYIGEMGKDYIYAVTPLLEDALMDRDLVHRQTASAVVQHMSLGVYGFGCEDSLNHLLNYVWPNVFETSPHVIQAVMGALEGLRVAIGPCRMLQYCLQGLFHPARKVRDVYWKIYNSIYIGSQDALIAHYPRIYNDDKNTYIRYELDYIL

CC(=O)O[C@@H](C)/C=C\C(=O)N[C@@H]1C[C@H](C)[C@H](C/C=C(C)/C=C/[C@H]2O[C@](C)(OCCNC(=O)CCCCCNC(=O)CCCCCNC(=O)CCCC[C@@H]3SC[C@@H]4NC(=O)N[C@@H]43)C[C@@]3(CO3)[C@@H]2O)O[C@@H]1C
Activity [1]: Active
Activity [2]: Active
Activity [3]: Active
Activity [4]: Active
Activity (HeLa [5]): Active

CC(=O)O[C@@H](C)/C=C\C(=O)N[C@@H]1C[C@H](C)[C@H](C/C=C(C)/C=C/[C@H]2O[C@](C)(O)CC3(CO3)[C@@H]2O)O[C@@H]1C (single isomer, unassigned)
Activity [6]: inactive
half-life [7]: 45 min
Activity (MCF7 [8]): Active
Activity (HeLa [9]): Active
Activity (HeLa [10]): Active
Activity [11]: inactive
Activity (HeLa [12]): Active
Activity (A549 [13]): Active
Activity (HeLa [14]): Active
Activity (HeLa [15]): Active
Activity (A549 [16]): Active
Activity (HEK-293T [17]): Active
Activity (HEK-293T [18]): Active
Activity (HeLa [19]): Active
Activity [20]: inactive
Activity (HeLa [21]): Active
Activity (HeLa [22]): Active
Activity (MCF7 [23]): Active
Activity (HeLa [24]): Active
Activity (HEK-293T [25]): Active
Activity [26]: Active
Activity (HeLa [27]): Active

CCC(=C/[C@H](C)C/C=C/C(C)=C/[C@@H](C)C(=O)[C@@H](C)[C@H](O)[C@@H](C)C/C(C)=C/C(=O)O)/C=C/[C@@H]1OC(=O)C=C[C@@H]1C
Activity (COS-7 [28]): Active
Activity (COS-7 [29]): Active

CO[C@]1(C)C[C@@]2(CO2)[C@H](OC(C)=O)[C@@H](/C=C/C(C)=C/C[C@@H]2O[C@H](C)[C@H](NC(=O)/C=C\[C@H](C)OC(C)=O)C[C@@H]2C)O1
Activity (HeLa [30]): inactive

Source: ChEMBL document CHEMBL1221204, “Spliceostatin A targets SF3b and inhibits both splicing and nuclear retention of pre-mRNA” (Nat Chem Biol, 2007)
